S100A4 inh HTS: inhibitors of S100A4-myosin IIA peptide binding, primary screen, biochemical, fluorescence polarization, TAMRA-MyoIIA peptide; Protein S100-A4 (Homo sapiens), P26447; 360,000 tested, 0.14% active; inhibition, % at 10.7 µM;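 active = mean inhibition of at least 70% across replicates, with every replicate also reaching that level; inconclusive = mean inhibition reaches 70% but some replicates fall short; inactive = mean inhibition below 70%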
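Material: S100A4 monomer protein / Buffer or medium: 50 mM HEPES pH 7.2, 10 mM CaCl2, 100 mM KCl / Times: 5 min incubation before reading / Benchmarks: neutral control DMSO, positive control TFP / Reagent: labelled myosin peptide probe, 5 nM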
PvdQ inh: P. aeruginosa PvdQ acylase inhibitors, primary screen, biochemical, fluorescence, plate reader and imaging, single point; PvdQ acylase [Pseudomonas aeruginosa LESB58]; purified PvdQ acylase; inhibition, % at 10 µM; 340,000 tested, 0.063% active; AID 488965, 2010; in the data active = inhibition above about 30%, passing the limit was not always enough; inconclusive = no clear call, values can overlap the other calls;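 note: 0% = vehicle neutral wells and 100% = reference inhibitor wells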
RAD54 inh: inhibitors of human RAD54 branch migration, primary screen, biochemical, fluorescence, single point. DNA repair and recombination protein RAD54-like (Homo sapiens), Q92698. RAD54 Holliday junction branch migration, FAM/BHQ fluorescence. inhibition, % at 10.4 µM. 360,000 tested, 0.14% active. AID 602329, 2012;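 active = mean normalized replicate activity at least 40 and at least half of replicates scoring 40 or more; inconclusive = only one of the two criteria met; inactive = mean below 40 and under half of replicates reaching 40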;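 note: 0% = median of neutral control wells and 100% = median of positive control wells; inhibitors cause a drop in the FAM fluorescence signal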
Target sequence (Q92698 whole entry, looked up): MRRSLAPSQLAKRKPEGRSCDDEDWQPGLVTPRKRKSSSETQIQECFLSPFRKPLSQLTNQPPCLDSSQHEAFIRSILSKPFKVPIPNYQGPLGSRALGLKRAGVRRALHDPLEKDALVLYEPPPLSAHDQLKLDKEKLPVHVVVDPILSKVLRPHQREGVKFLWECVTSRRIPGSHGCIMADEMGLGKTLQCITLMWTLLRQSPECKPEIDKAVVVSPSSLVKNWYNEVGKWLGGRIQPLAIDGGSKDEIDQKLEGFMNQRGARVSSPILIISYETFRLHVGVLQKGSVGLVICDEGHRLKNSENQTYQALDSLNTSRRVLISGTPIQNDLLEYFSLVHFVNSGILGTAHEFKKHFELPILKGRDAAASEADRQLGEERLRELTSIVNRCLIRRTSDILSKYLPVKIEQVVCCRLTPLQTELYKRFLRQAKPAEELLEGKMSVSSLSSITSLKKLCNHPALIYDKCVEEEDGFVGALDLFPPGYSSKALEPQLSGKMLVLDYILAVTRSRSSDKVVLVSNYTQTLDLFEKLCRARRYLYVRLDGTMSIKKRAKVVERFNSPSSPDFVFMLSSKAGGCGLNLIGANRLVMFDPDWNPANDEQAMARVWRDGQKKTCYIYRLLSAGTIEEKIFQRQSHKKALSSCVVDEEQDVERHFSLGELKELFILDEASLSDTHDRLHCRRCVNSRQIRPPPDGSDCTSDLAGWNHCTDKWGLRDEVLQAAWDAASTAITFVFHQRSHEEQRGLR
SR-BI DiI inh: inhibitors of SR-BI mediated HDL lipid uptake, primary screen, ldlA[mSR-BI] cells, fluorescence, single point; Scavenger receptor class B member 1 (Mus musculus), Q61009; ldlA[mSR-BI] CHO cells, DiI-HDL uptake fluorescence, 3 h; inhibition, % at 12.5 µM; 320,000 tested, 0.96% active; AID 488896, 2010;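 active = mean replicate inhibition of at least 70% and a set share of replicates each scoring 70 or more; inconclusive = meets just one of the two criteria; inactive = fails both criteria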;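 note: 0% = median of neutral control wells and 100% = median of positive control wells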
dFosB act: activators of delta FosB homodimer, primary screen, biochemical, fluorescence polarization, TAMRA-CDK5 oligo, single point | purified delta FosB; percent of positive-control signal above neutral wells | activation, % at 25 µM | 340,000 tested, 0.99% active | AID 493131, 2011;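 active = mean activation above about 17%, with every replicate also reaching it, limit read from the data, passing the limit was not always enough; inconclusive = only one of the two conditions met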
SR-BI uptake up: activators of SR-BI mediated DiI-HDL uptake, primary screen, ldlA[mSR-BI] CHO cells, DiI fluorescence. activation, % at 12.5 µM. AID 504775, 2011. 3 h; 100 = double the neutral-control signal. 320,000 tested, 0.096% active;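 active = mean replicate activation of at least 60% and every replicate at or above 60%; inconclusive = mean or all-replicate condition met, but not both; inactive = mean below 60% and not all replicates reaching 60%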;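 note: 0% = median plate neutral-control signal and 100% = twice that signal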
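material = CHO ldlA[mSR-BI] cells | medium = Ham's F12 with 0.5% BSA, HEPES 25 mM, pH 7.4 | reagent = fluorescent DiI-HDL, 10 µg/mL final | compound dosing = single-point compound dose | incubation = 3 h, 37 °C | measured by = bottom-read fluorescence, 550/595 nm | measure = HDL uptake via cellular fluorescence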
DNA binding: DNA binding of candidate compounds, dose response, artefact control for RAD54 inhibitor project, biochemical, fluorescence polarization, cherry-pick; AC50, µM (doses to about 35 µM), without a hit: at the top dose activity change, negative = DNA binding; AID 651673, 2012; Acridine orange-DNA displacement, 20 min; shares compounds with RAD54 inh; 460 tested, 8% active;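 active = signal drop giving an AC50 within twice the top valid tested concentration of each sample, actives reach about 35 µM in these data; inactive = activity opposite to expected, plus the rest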;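 note: polarization loss reports compound binding to salmon sperm DNA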
Numbers without * were called inactive; ? = inconclusive; nt = not tested or not shown. Compounds with a hit are over-represented: about 1.6% of the library has one in this group of screens.

SMILES	S100A4 inh HTS	PvdQ inh	RAD54 inh	SR-BI DiI inh	dFosB act	SR-BI uptake up	DNA binding
O=C(C[C@@H]1C=C[C@H](NC(=O)C2CC2)[C@H](CO)O1)Nc1nccs1	-1.4	nt	-7.0	nt	nt	nt	nt
CCOC(=O)c1sc(NC(=O)CSc2nnnn2-c2ccc(C)cc2C)nc1C	nt	-13.2	4.4	-8.5	13.7	8.5	nt
Cc1cccc(-c2nc(NCCCN(C)C)c3ccccc3n2)c1	31.3	-10.5	82.2*	1.5	-22.1	-1.5	-20.9%
CN1C(=O)c2cc(NC(=O)Nc3ccc(Cl)cc3)ccc2OC[C@@H]2O[C@H](CC(=O)O)CC[C@@H]21	-2.9	nt	-2.5	nt	nt	nt	nt
Nc1c2ccccc2nc2ccccc12	-0.8	-11.7	121.2*	-7.3	-12.1	7.3	26µM*
COC(=O)c1c(NC(=O)c2ccco2)sc2c1CCN(C(C)C)C2	-6.3	5.1	61.8*	6.9	-27.5	nt	-8.7%
CN(C)CCCNc1c2c(nc3ccccc13)CCC2	-1.8	-6.7	66.9*	-19.1	20.3*	19.1	-17.4%
Cc1ccnc(SCC(=O)Nc2sc3c(c2C#N)CCC(C(C)(C)C)C3)n1 (stereo unspecified)	nt	-8.5	?	25.8	-2.2	-25.8	-11.9%
O=C1COc2ccc(C(=O)COC(=O)c3ccco3)cc2N1	25.8	-6.9	nt	nt	-3.4	nt	nt
COCC(=O)N(C)C[C@@H]1Oc2ncc(C#C[C@@H](C)O)cc2C(=O)N([C@@H](C)CO)C[C@@H]1C	-2.7	nt	3.0	nt	nt	nt	nt
CSc1nc(SCC(N)=O)c2c3c(sc2n1)CN(C)CC3	nt	2.0	58.6*	-3.2	-2.2	3.2	3.4%
O=C(COC(=O)c1n[nH]c(=O)c2ccccc12)NCc1ccccc1	10.6	-14.1	4.6	-1.7	8.6	1.7	nt
C[C@@H]1CN([C@H](C)CO)S(=O)(=O)c2ccc(C#Cc3ccc(F)cc3)cc2O[C@H]1CN(C)C(=O)CN(C)C	1.9	nt	13.5	nt	nt	nt	nt
CC1CCCCN1CCNC(=O)c1cc2c(=O)n(C)c3ccccc3c2n1C (stereo unspecified)	-1.6	-2.8	56.7*	55.0	-23.8	-55.0	-23.5%
Cc1ccc(-c2nc(NCCCO)c3ccccc3n2)cc1	3.0	-15.8	?	12.3	-27.1	-12.3	-1.6%
CC(C)N1CCc2c(sc(NC(=O)c3ccc(C(=O)c4ccccc4)cc3)c2C(N)=O)C1	-3.1	-4.2	50.5*	-4.7	29.2*	4.7	-8.6%
O=C(Nc1ccccc1)c1nc[nH]c1C(=O)NCCCCNC(=O)c1[nH]cnc1C(=O)Nc1ccccc1	-1.5	3.8	-3.1	3.5	6.6	-4.1	nt
CCOC(=O)N1CCN(S(=O)(=O)c2ccc(C(=O)Nc3sc4c(c3C(=O)OC)CCN(C)C4)cc2)CC1	0.9	-4.8	?	9.1	2.5	-9.1	-6.7%
COc1ccc(NC(=O)N[C@@H]2CC[C@H](CCNC(=O)c3ccccc3F)O[C@H]2CO)cc1	1.5	nt	3.5	nt	nt	nt	nt
CN(C)CCCNc1nc(-c2ccc(Cl)cc2)nc2ccccc12	-7.8	-14.7	70.8*	-34.0	-32.5	34.0	-18.0%
Cc1noc(C)c1NC(=O)Nc1ccc2c(c1)CC(=O)N([C@@H](C)CO)C[C@@H](C)[C@H](CN(C)Cc1ccc3c(c1)OCO3)O2	-6.6	nt	2.3	nt	nt	nt	nt
c1ccc(-c2nc(NCCCn3ccnc3)c3oc4ccccc4c3n2)cc1	-2.8	6.2	?	14.9	-4.8	-14.9	-15.2%
CCNC(=O)[C@H]1[C@H](CO)[C@H]2Cn3c(ccc(-c4ccccc4)c3=O)[C@@H]1N2C(=O)C1CC1	6.8	nt	0.2	nt	nt	nt	nt
Cc1nc2nc(C)c(C)nc2nc1C	-0.5	nt	55.8*	nt	nt	nt	9.8%
c1ccc(-c2nc(NCCCN3CCOCC3)c3ccccc3n2)cc1	nt	-14.5	?	11.4	-7.9	-11.4	5.9%
SMILES	S100A4 inh HTS	PvdQ inh	RAD54 inh	SR-BI DiI inh	dFosB act	SR-BI uptake up	DNA binding
C[C@H]1CCCCO[C@@H](CN(C)S(=O)(=O)c2ccc(F)cc2)[C@@H](C)CN([C@@H](C)CO)C(=O)c2cc(NC(=O)Nc3ccccc3)ccc2O1	nt	nt	-2.5	nt	nt	nt	nt
C=CCNC(=O)[C@@H]1[C@H]2C(=O)O[C@H](c3ccccc3)[C@H](c3ccccc3)N2[C@H](c2ccccc2OCCO)[C@@]12C(=O)N(C(=O)OCCOC)c1ccccc12	1.2	nt	-2.7	nt	nt	nt	nt
COc1ccc2c3c(n(C)c2c1)[C@H](CO)N(Cc1ccc2c(c1)OCO2)CC31CN(C(=O)c2ccc3c(c2)OCO3)C1	-20.2	nt	nt	nt	nt	nt	nt
Cc1ccc(S(=O)(=O)N(C)C[C@H]2Oc3ccc(NC(=O)Cc4ccccc4)cc3C(=O)N([C@H](C)CO)C[C@@H]2C)cc1	16.1	nt	4.8	nt	nt	nt	nt
C[C@H](CO)N1C[C@H](C)[C@H](CN(C)S(C)(=O)=O)OCCCC[C@H](C)Oc2ccc(NS(C)(=O)=O)cc2C1=O	nt	nt	5.5	nt	nt	nt	nt
C[C@@H]1CCCCO[C@@H](CN(C)Cc2ccc(Cl)c(Cl)c2)[C@H](C)CN([C@H](C)CO)C(=O)c2cc(NC(=O)NC3CCCCC3)ccc2O1	20.4	nt	5.1	nt	nt	nt	nt
CC(=O)c1c(C)[nH]c(C(=O)Nc2ccc(C)c(S(=O)(=O)N(C)C)c2)c1C	10.0	-3.4	-2.7	63.5	-12.3	-63.5	nt
COCCOC(=O)N1C(=O)[C@@]2(c3ccccc31)[C@H](c1ccc(OCCO)cc1)N1[C@H](c3ccccc3)[C@H](c3ccccc3)OC(=O)[C@H]1[C@@H]2C(=O)N1CCN(c2ncccn2)CC1	4.3	nt	-9.1	nt	nt	nt	nt
c1c[nH]c(CN2CCN(Cc3ncc[nH]3)CC2)n1	-0.1	-8.8	?	-13.7	12.1	13.7	-10.7%
COc1cccc(CNC(=O)C[C@H]2C=C[C@H](NC(=O)C3CCOCC3)[C@@H](CO)O2)c1	11.1	nt	-10.3	nt	nt	nt	nt
Cc1cc(=O)oc2cc(OCC(=O)Nc3nccs3)ccc12	-0.7	-9.4	-13.3	-10.2	-2.4	10.2	nt
C[C@@H]1CN([C@H](C)CO)C(=O)Cc2cc(NC(=O)Cn3cnnn3)ccc2O[C@@H]1CN(C)C	-37.2	nt	12.7	nt	nt	nt	nt
CCN(CC)CC(=O)Nc1cccc2c1C(=O)c1ccccc1C2=O	nt	-5.6	70.4*	51.3	-6.9	-51.3	2.0%
CN(C)C(CNC(=O)CCCN1C(=O)c2cccc3cccc(c23)C1=O)c1ccccc1 (stereo unspecified)	1.7	-17.5	57.4*	27.7	8.3	-27.7	1.1%
CN(C)CCNc1cc(-c2ccncc2)nc2ccccc12	-5.1	-3.5	57.5*	-15.8	0.4	15.8	0.2%
Cc1ccc(-c2nc(NCCN(C)C)c3ccccc3n2)cc1	1.7	12.2	77.9*	1.3	-29.5	-1.3	-20.2%
NC1CCN(c2c(F)cc3c(=O)c(C(=O)O)cn(C4CC4)c3c2Cl)C1 (stereo unspecified)	-3.0	-3.7	?	nt	-11.5	nt	8.1%
COC(=O)c1c(NC(=O)c2ccc(S(=O)(=O)N3CC(C)OC(C)C3)cc2)sc2c1CCN(C)C2 (stereo unspecified)	-5.4	nt	50.1*	nt	nt	nt	16.1%

Assay outcomes: PubChem, Broad Institute
